Active and inactive are the calls of the source. The rule behind the calls is not given here.
Columns and labels:
[1] = molecular target: Keap1/Nrf2 (Homo sapiens) (UniProt Q16236+Q14145); test: Inhibition of kelch domain of Keap1 (unknown origin) interaction to high affinity ETGE motif from Nrf2 unknown origin) at 100 uM by fluorescence polarization assay; type: protein assay
How it was run: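 Fluorescence polarization competition. Keap1 Kelch domain with fluorescein-labelled ETGE peptide FITC-β-DEETGEF-OH (β = β-alanine). Displacement measured with a fixed 100 µM inhibitor; percent inhibition reported.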

[2] = molecular target: T1, Nuclear factor erythroid 2-related factor 2 (Mus musculus) (UniProt Q60795); test: Activation of Nrf2 in mouse Hepa1c1c7 cells assessed as induction of NQO1 production at 10 uM after 24 hrs by MTT colorimetric assay relative to control; type: cell-based
T1 sequence (whole entry): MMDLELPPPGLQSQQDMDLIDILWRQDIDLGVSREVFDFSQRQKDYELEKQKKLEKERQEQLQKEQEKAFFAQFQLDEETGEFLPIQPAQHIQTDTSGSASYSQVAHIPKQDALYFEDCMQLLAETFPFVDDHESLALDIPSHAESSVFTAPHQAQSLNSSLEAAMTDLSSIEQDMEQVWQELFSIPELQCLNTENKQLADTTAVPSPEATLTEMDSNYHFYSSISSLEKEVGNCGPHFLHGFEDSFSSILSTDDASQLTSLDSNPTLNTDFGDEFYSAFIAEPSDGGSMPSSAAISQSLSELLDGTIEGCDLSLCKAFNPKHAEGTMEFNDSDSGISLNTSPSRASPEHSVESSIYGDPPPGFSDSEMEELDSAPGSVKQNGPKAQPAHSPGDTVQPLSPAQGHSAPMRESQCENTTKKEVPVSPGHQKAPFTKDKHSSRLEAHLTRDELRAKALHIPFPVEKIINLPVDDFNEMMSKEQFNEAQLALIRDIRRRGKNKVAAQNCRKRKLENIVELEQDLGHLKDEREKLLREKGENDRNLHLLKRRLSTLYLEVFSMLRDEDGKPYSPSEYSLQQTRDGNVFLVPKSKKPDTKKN
How it was run: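 Hepa1c1c7 mouse hepatoma cells treated at a fixed 10 µM for 24 h. NQO1 enzyme activity read by colorimetric induction assay and expressed as fold induction over control.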

[3] = molecular target: Keap1/Nrf2 (Homo sapiens, UniProt Q14145); test: Inhibition of kelch domain of Keap1 (unknown origin) interaction to high affinity ETGE motif from Nrf2 by fluorescence polarization assay; type: protein assay
How it was run: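 Competitive fluorescence polarization, dose-response format. Keap1 Kelch domain with fluorescein-labelled Nrf2 ETGE peptide FITC-β-DEETGEF-OH. EC50 derived from dose-response curves.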

[4] = molecular target: T1, Nuclear factor erythroid 2-related factor 2 (Mus musculus); test: Activation of Nrf2 in mouse Hepa1c1c7 cells assessed as concentration required to 2 fold induction of NQO1 production after 24 hrs by MTT colorimetric assay; type: cell-based
How it was run: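 Hepa1c1c7 mouse hepatoma cells exposed to a concentration range for 24 h. NQO1 enzymatic activity measured by colorimetric induction assay. Value reported as CD, the concentration giving a two-fold increase in NQO1 activity.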

[5] = organism: Mus musculus; test: Increase of Nrf2 protein level in mouse Hepa1c1c7 cells at 10 uM after 24 hrs by Western blot analysis; type: functional, cell-based
How it was run: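 Hepa1c1c7 cells incubated with test compounds at 10 µM for various exposure times, up to 24 h. Nrf2, HO-1 and NQO1 protein levels assessed by Western blot.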

Keap1/Nrf2, sequence (Q16236 whole entry, the tested form may be a part): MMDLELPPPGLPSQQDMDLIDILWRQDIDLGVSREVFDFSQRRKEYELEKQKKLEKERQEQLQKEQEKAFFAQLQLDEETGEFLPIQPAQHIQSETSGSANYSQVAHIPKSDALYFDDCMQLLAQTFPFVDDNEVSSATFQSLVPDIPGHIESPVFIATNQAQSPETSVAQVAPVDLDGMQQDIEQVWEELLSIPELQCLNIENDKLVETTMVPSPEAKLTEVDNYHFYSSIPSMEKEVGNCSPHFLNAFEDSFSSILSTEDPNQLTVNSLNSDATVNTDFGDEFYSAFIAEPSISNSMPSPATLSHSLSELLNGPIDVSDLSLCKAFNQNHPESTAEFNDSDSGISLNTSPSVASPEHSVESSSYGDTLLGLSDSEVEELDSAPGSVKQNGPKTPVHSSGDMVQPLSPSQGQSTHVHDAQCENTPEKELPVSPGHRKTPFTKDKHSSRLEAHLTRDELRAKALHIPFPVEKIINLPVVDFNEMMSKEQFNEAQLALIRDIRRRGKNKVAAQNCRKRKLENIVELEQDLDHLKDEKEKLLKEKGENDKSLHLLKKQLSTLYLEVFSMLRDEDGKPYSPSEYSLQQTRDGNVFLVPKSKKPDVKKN
Keap1/Nrf2, sequence (Q14145 whole entry, the tested form may be a part): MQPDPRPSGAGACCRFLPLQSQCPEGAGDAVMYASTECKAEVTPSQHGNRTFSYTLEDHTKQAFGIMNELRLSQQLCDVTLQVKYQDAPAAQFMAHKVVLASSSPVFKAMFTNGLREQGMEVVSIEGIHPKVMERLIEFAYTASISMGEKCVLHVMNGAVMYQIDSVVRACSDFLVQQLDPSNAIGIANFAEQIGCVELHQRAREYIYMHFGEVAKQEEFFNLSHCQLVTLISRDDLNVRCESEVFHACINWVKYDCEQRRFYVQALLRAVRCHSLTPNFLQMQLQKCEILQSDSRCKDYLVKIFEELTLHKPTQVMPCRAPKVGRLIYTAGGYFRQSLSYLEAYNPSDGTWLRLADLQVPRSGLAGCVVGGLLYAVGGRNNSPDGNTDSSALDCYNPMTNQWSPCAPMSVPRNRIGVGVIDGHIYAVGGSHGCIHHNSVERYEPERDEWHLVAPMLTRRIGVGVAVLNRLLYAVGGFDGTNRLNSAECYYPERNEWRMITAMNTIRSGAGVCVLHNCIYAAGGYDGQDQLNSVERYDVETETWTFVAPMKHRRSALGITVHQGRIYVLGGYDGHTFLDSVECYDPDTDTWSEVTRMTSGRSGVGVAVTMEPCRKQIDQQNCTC
Keap1/Nrf2 (Homo sapiens), sequence (Q14145 whole entry, looked up, the tested form may be a part): as the sequence (Q14145 whole entry, the tested form may be a part) above
Keap1/Nrf2 (Homo sapiens), sequence (Q16236 whole entry, looked up, the tested form may be a part): as the sequence (Q16236 whole entry, the tested form may be a part) above

Row | Compound | inhibition [1] | fold change (FC) [2] | EC50 [3] | CD [4] | Activity [5]
1 | CCOc1cccc(-n2cc(-c3cccc(C#N)c3)nn2)c1 | 24.5% | 1.3 |  |  | 
2 | Clc1cccc(-n2cc(-c3cccc(-c4nnn[nH]4)c3)nn2)c1 | 40.7% | 1.24 |  |  | 
3 | Ic1cccc(-n2cc(-c3cccc(-c4nnn[nH]4)c3)nn2)c1 | 51.5% | 1.03 |  |  | 
4 | O=[N+]([O-])c1ccc(-c2cn(-c3ccc([N+](=O)[O-])cc3)nn2)cc1 | 72.6% | 1 |  |  | 
5 | N#Cc1cccc(-c2cn(-c3cccc([N+](=O)[O-])c3)nn2)c1 | 59.4% | 2.1 |  |  | 
6 | O=[N+]([O-])c1ccc(-c2cn(-c3cccc([N+](=O)[O-])c3)nn2)cc1 | 46.5% | 1.81 |  |  | 
7 | O=C(O)c1ccc(-c2cn(-c3ccc(C(=O)O)cc3)nn2)cc1 | 77.3% | 0.9 |  |  | 
8 | O=C(O)c1ccc(-c2cn(-c3cccc([N+](=O)[O-])c3)nn2)cc1 | 87.5% | 1.06 |  |  | 
9 | CC(C)(C)c1cccc(-n2cc(-c3cccc([N+](=O)[O-])c3)nn2)c1 | 69.8% | 1.93 | 37.8 µM | > 10 µM | inactive
10 | CSc1cccc(-n2cc(-c3cccc([N+](=O)[O-])c3)nn2)c1 | 77.7% | 2.95 | 38.5 µM |  | 
11 | N#Cc1cccc(-c2cn(-c3cccc(C#N)c3)nn2)c1 | 58.8% | 1.92 |  |  | 
12 | Cc1cccc(-n2cc(-c3cccc(C#N)c3)nn2)c1 | 49.7% | 1.69 |  |  | 
13 | N#Cc1cccc(-c2cn(-c3ccc(C(=O)O)cc3)nn2)c1 | 52.8% | 0.98 |  |  | 
14 | N#Cc1cccc(-n2cc(-c3cccc([N+](=O)[O-])c3)nn2)c1 | 36.8% | 2.33 |  |  | 
15 | O=[N+]([O-])c1cccc(-c2cn(-c3cccc(Br)c3)nn2)c1 | 68.2% | 2.94 | 24.5 µM | 1.2 µM | 
16 | O=[N+]([O-])c1cccc(-c2cn(-c3cccc([N+](=O)[O-])c3)nn2)c1 | 81% | 2.3 | 11.5 µM |  | 
17 | N#Cc1cccc(-c2cn(-c3cccc(I)c3)nn2)c1 | 21.9% | 1.53 |  |  | 
18 | O=[N+]([O-])c1cccc(-n2cc(-c3cccc(-c4nnn[nH]4)c3)nn2)c1 | 71.1% | 1.75 |  |  | 
19 | O=C(O)c1ccc(-n2cc(-c3cccc(-c4nnn[nH]4)c3)nn2)cc1 | 70% | 1 |  |  | 

Row | Compound | inhibition [1] | fold change (FC) [2] | EC50 [3] | CD [4] | Activity [5]
20 | CCOc1cccc(-n2cc(-c3cccc([N+](=O)[O-])c3)nn2)c1 | 69.3% | 2.48 | 11.3 µM |  | 
21 | O=C(O)c1ccc(-c2cn(-c3ccc([N+](=O)[O-])cc3)nn2)cc1 | 83.8% | 0.89 |  |  | 
22 | NC(=O)c1ccc(-c2cn(-c3ccc(C(N)=O)cc3)nn2)cc1 |  | 0.98 |  |  | 
23 | N#Cc1cccc(-c2cn(-c3cccc(Cl)c3)nn2)c1 | 19.9% | 2.39 |  |  | 
24 | NC(=O)c1ccc(-c2cn(-c3ccc([N+](=O)[O-])cc3)nn2)cc1 |  | 1.02 |  |  | 
25 | O=[N+]([O-])c1cccc(-c2cn(-c3ccccc3)nn2)c1 | 66.9% | 1.95 | 20.6 µM | > 10 µM | 
26 | O=[N+]([O-])c1cccc(-c2cn(-c3cccc(C(F)(F)F)c3)nn2)c1 | 66.9% | 2.54 | 22.6 µM |  | 
27 | Cc1c(-c2cnccn2)ssc1=S |  |  |  | 10.2 µM | 
28 | O=[N+]([O-])c1cccc(-c2cn(-c3ccc4c(c3)OCO4)nn2)c1 | 67.2% | 2.24 | 15 µM |  | 
29 | Cc1cccc(-n2cc(-c3cccc(-c4nnn[nH]4)c3)nn2)c1 | 30.4% | 0.88 |  |  | 
30 | NC(=O)c1ccc(-n2cc(-c3ccc([N+](=O)[O-])cc3)nn2)cc1 | 46.1% | 1.07 |  |  | 
31 | O=[N+]([O-])c1cccc(-c2cn(-c3cccc(Cl)c3)nn2)c1 | 60.4% | 2.5 | 8.8 µM | 0.7 µM | 
32 | O=[N+]([O-])c1ccc(-n2cc(-c3cccc([N+](=O)[O-])c3)nn2)cc1 | 74.8% | 3.38 |  |  | 
33 | O=[N+]([O-])c1cccc(-c2cn(-c3cccc(F)c3)nn2)c1 | 42.6% | 2.27 |  |  | 
34 | CN(C)c1cccc(-n2cc(-c3cccc([N+](=O)[O-])c3)nn2)c1 | 65.4% | 2.91 | 12.7 µM | 2 µM | 
35 | CCOc1cccc(-n2cc(-c3cccc(-c4nnn[nH]4)c3)nn2)c1 | 39.6% | 1.31 |  |  | 
36 | c1cc(-c2cn(-c3cccc(-c4nnn[nH]4)c3)nn2)cc(-c2nnn[nH]2)c1 | 13.7% | 0.84 |  |  | 
37 | O=C(O)c1ccc(-n2cc(-c3ccc([N+](=O)[O-])cc3)nn2)cc1 | 81.3% | 0.99 |  |  | 
38 | COc1cccc(-n2cc(-c3cccc([N+](=O)[O-])c3)nn2)c1 | 68.2% | 2.56 | 15 µM | 4.7 µM | 

The next lines start with results.

Row | inhibition [1] | fold change (FC) [2] | EC50 [3] | CD [4] | Compound | Activity [5]
39 | 70.7% | 0.81 |  |  | NC(=O)c1cccc(-c2cn(-c3ccc(C(=O)O)cc3)nn2)c1 | 
40 |  | 0.79 |  |  | NC(=O)c1ccc(-c2cn(-c3ccc(C(=O)O)cc3)nn2)cc1 | 
41 | 96.3% | 1.07 |  |  | NC(=O)c1cccc(-n2cc(-c3cccc(C(=O)O)c3)nn2)c1 | 
42 | 63.8% | 0.85 |  |  | O=C(O)c1cccc(-c2cn(-c3cccc([N+](=O)[O-])c3)nn2)c1 | 
43 | 2.34% | 1.33 |  |  | NC(=O)c1ccc(-c2cn(-c3cccc([N+](=O)[O-])c3)nn2)cc1 | 
44 | 62.2% | 0.98 |  |  | NC(=O)c1cccc(-n2cc(-c3ccc([N+](=O)[O-])cc3)nn2)c1 | 
45 | 80.1% | 0.83 | 5 µM | > 10 µM | O=C(O)c1cccc(-n2cc(-c3cccc([N+](=O)[O-])c3)nn2)c1 | 
46 | 65.3% | 2.09 |  |  | NC(=O)c1cccc(-n2cc(-c3cccc([N+](=O)[O-])c3)nn2)c1 | 
47 | 32% | 2.06 |  |  | NC(=O)c1cccc(-c2cn(-c3cccc([N+](=O)[O-])c3)nn2)c1 | 
48 | 39.4% |  |  |  | O=C(O)c1ccc(-n2cc(-c3cccc([N+](=O)[O-])c3)nn2)cc1 | 
49 | 64.5% | 2.08 |  |  | NC(=O)c1ccc(-n2cc(-c3cccc([N+](=O)[O-])c3)nn2)cc1 | 
50 | 61% | 0.66 |  |  | O=C(O)c1cccc(-n2cc(-c3ccc([N+](=O)[O-])cc3)nn2)c1 | 
51 | 82.3% | 0.86 |  |  | O=C(O)c1cccc(-c2cn(-c3cccc(C(=O)O)c3)nn2)c1 | 
52 | 65.3% |  |  |  | NC(=O)c1cccc(-c2cn(-c3cccc(C(N)=O)c3)nn2)c1 | 
53 | 78.6% | 0.71 |  |  | NC(=O)c1cccc(-c2cn(-c3cccc(C(=O)O)c3)nn2)c1 | 
54 | 76.5% | 0.86 |  |  | NC(=O)c1ccc(-n2cc(-c3ccc(C(=O)O)cc3)nn2)cc1 | 
55 | 89.6% | 0.47 |  |  | O=C(O)c1ccc(-c2cn(-c3cccc(C(=O)O)c3)nn2)cc1 | 
56 | 15.4% | 0.95 |  |  | NC(=O)c1cccc(-n2cc(-c3ccc(C(=O)O)cc3)nn2)c1 | 
57 | 82.3% | 1.14 |  |  | O=C(O)c1cccc(-c2cn(-c3ccc([N+](=O)[O-])cc3)nn2)c1 | 
58 | 87.6% | 0.91 |  |  | NC(=O)c1ccc(-n2cc(-c3cccc(C(=O)O)c3)nn2)cc1 | 
59 | 43.7% | 1.02 |  |  | NC(=O)c1ccc(-c2cn(-c3cccc(C(N)=O)c3)nn2)cc1 | 
60 |  | 0.79 |  |  | NC(=O)c1ccc(-c2cn(-c3cccc(C(=O)O)c3)nn2)cc1 | 
61 | 48% | 1.05 |  |  | NC(=O)c1cccc(-c2cn(-c3ccc([N+](=O)[O-])cc3)nn2)c1 | 
